Source: PubChem (Johns Hopkins Ion Channel Center)
Hits are enriched below; roughly 3.1% of the tested compounds scored in any of these assays.
KCNQ1 inh = inhibitors of human KCNQ1 channel, primary screen, cell-based, thallium flux, high-throughput; CHO-K1 KCNQ1, FluxOR thallium flux fluorescence; stronger effect = higher value; B-score at 10 µM; 1.3% of 310,000 active; AID 2642, 2010;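 active = compounds whose thallium flux B-score, printed positive for inhibition, exceeds three library SD while starting fluorescence stays within three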;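 also: channel opened by potassium depolarization with thallium stimulus after 20 min compound exposure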
KCNK3 inh = human KCNK3 channel inhibitors, primary screen, CHO cells, FluxOR thallium flux, B-score | Potassium channel subfamily K member 3 (Homo sapiens), O14649 | AID 602410, 2012 | FluxOR fluorescence; stronger effect = lower value | B-score at 10 µM | 0.84% of 340,000 active;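 active = B-score under library mean minus 4 SD, starting fluorescence ratio at most library mean plus 5 SD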;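 also: more negative B-score means stronger inhibition of thallium flux through KCNK3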
KCNQ1 act = potentiators or activators of KCNQ1 channel, primary screen, cell-based, thallium flux, high-throughput. Potassium voltage-gated channel subfamily KQT member 1 (Homo sapiens), P51787. CHO-K1 KCNQ1, thallium flux FluxOR fluorescence; stronger effect = higher value. B-score at 10 µM. 0.35% of 310,000 active. AID 2648, 2010;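 active = fluorescence ratio B-score, a plate-corrected score, at least three library SD, with initial intensity B-score within 5 SD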
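Assay system: stable KCNQ1 CHO-K1 line; medium: assay buffer, equal DMSO in all wells; timing: 90 min dye loading and 20 min compound exposure, both at room temperature; technique: kinetic FluxOR thallium fluorescence, 10-s 1-Hz baseline, 110-s post-stimulus read; read-out basis: B score of baseline-normalized fluorescence ratio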
hERG rescue = hERG rescue from dofetilide block, primary screen, cell-based, CHO-hERG, FluxOR thallium flux, dofetilide IC70; Voltage-gated inwardly rectifying potassium channel KCNH2 (Homo sapiens), Q12809; dofetilide IC70 present; activation (rescue from dofetilide block), less the hit threshold, % at 10 µM; 0.51% of 310,000 active;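 active = activation above the mean of controls blocked by dofetilide plus 5 SD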;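 also: thallium influx through hERG after potassium depolarization seen as dye fluorescence rise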
Target sequence (Q12809 whole entry, looked up): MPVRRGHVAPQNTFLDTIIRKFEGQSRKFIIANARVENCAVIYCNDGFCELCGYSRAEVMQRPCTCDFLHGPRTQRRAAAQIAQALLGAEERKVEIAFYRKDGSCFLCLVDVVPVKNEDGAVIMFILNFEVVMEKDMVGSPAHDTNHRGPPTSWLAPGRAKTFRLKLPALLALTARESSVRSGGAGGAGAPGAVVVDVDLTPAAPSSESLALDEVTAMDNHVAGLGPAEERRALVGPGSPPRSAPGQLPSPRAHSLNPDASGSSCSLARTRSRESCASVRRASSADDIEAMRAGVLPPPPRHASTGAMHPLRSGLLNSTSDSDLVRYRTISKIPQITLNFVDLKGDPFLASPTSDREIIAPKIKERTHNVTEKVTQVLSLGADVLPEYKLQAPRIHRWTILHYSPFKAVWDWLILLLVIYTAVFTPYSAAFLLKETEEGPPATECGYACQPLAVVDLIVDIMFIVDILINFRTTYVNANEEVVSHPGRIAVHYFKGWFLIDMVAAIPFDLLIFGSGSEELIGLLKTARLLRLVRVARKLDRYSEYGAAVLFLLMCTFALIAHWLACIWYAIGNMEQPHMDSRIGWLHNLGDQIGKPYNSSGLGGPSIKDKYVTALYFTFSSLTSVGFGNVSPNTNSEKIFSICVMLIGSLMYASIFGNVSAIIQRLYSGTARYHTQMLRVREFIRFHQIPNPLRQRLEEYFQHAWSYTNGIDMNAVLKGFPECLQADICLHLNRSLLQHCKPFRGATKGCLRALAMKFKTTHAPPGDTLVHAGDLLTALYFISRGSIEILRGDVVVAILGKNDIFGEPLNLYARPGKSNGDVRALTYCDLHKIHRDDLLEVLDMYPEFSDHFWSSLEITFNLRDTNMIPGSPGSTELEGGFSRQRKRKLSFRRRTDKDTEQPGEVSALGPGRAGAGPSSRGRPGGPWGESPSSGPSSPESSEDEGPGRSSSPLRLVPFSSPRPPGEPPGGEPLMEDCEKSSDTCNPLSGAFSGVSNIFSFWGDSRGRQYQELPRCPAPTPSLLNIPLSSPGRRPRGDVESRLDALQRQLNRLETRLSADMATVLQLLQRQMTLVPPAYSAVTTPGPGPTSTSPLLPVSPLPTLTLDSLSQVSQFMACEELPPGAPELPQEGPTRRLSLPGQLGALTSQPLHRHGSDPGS
KCNK9 inh = KCNK9 potassium channel inhibitors, primary screen, HEK293 cells, thallium flux; Potassium channel subfamily K member 9 (Homo sapiens), Q9NPC2; FluxOR thallium flux fluorescence; stronger effect = lower value; B-score at 10 µM; 1.2% of 310,000 active;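 active = ratio B-score over 3 SD below the library mean, with starting fluorescence within 5 SD of its mean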;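 also: negative B-score means less thallium flux so channel inhibition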
KCNQ1 block val = KCNQ1 potassium channel inhibitors, confirmation, cell-based, Tl flux, duplicate | shares compounds with KCNQ1 inh | KCNQ1 cell line, FluxOR thallium flux fluorescence | inhibition, % at 10 µM | 93% of 1,600 active | AID 588353, 2011;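 active = primary screen active, with duplicate mean exceeding buffer control mean plus 3 SD of buffer wells, cut at about 28% in these data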;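 also: 0% = buffer control ratio and 100% = XE991 inhibitor control ratio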
CHO KCNQ1 ctr = thallium flux effects in parental CHO cells, counter-screen for KCNQ1 inhibitor project, cell-based, Tl flux | shares compounds with KCNQ1 inh | parental CHO-K1, FluxOR thallium flux fluorescence ratio; stronger effect = lower value; zero means no signal rise above baseline | fluorescence ratio (Tl flux) at 10 µM | 21% of 1,600 active | AID 588366, 2011;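 active = mean of duplicate thallium-flux fluorescence ratios in parental host cells more than 5 SD below the buffer control mean, cut at about 0.38 in these data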;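 also: ratio is peak minus minimum fluorescence divided by baseline fluorescence; actives read low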
KCNQ2 spec = KCNQ2 channel inhibition, selectivity assay for KCNQ1 inhibitor project, cell-based. shares compounds with KCNQ1 inh. KCNQ2 cells, FluxOR thallium flux fluorescence. inhibition, % at 10 µM. 71% of 1,600 active. AID 651746, 2012;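 active = mean percent inhibition of the KCNQ2 thallium signal more than 5 SD above the buffer-only control wells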;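 also: KCNQ2 expressed in CHO cells; 0% = buffer control wells and 100% = XE-991 inhibitor control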
KCNQ1-KCNE1 inh = KCNQ1/KCNE1 channel inhibition, selectivity assay for KCNQ1 inhibitor project, CHO-K1 cells, thallium flux, FluxOR | AID 652147, 2013 | shares compounds with KCNQ1 inh | FluxOR thallium flux fluorescence | inhibition, % at 10 µM | 77% of 1,600 active;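 active = mean percent inhibition of duplicate wells above the buffer-only control mean plus 3 SD of those controls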;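 also: 0% = buffer only wells and 100% = XE-991 inhibitor control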
The depositor's hits bear a star.

How did O=P(Nc1ccccc1)(Nc1ccccc1)Oc1ccc(Cl)cc1 do in these assays?
KCNQ1 inh: inactive; KCNK3 inh: inactive; KCNQ1 act: inactive; hERG rescue: -30; KCNK9 inh: inactive

Results for O=C(O)C1(Br)CC12c1ccccc1-c1ccccc12 (centres undefined) ?
KCNK3 inh: inactive

What do the screens show for `O=P(O)(O)CN1CCNCCN(CP(=O)(O)O)CCNCC1`?
KCNK3 inh: inactive

How did COC(=O)C1C2c3ccccc3C(c3ccccc32)C1(C)C(=O)OC (centres undefined) do in these assays?
KCNK3 inh: inactive

How did O=c1[nH]c(=S)[nH]c(O)c1N=Nc1ccc(S(=O)(=O)N2CCc3ccccc32)cc1 do in these assays?
KCNQ1 inh: inactive; KCNK3 inh: inactive; KCNQ1 act: inactive; hERG rescue: 13*; KCNK9 inh: inactive

Results for C[C@]12CCC3C(CC[C@H]4C[C@@H](O)[C@H](O)C[C@]34C)C1CC[C@@H]2O (some centres undefined) ?
KCNK3 inh: inactive

What do the screens show for `COc1ccc(CCNCc2cccn2C)cc1`?
KCNQ1 inh: inactive; KCNK3 inh: inactive; KCNQ1 act: inactive; hERG rescue: -6; KCNK9 inh: inactive

What do the screens show for `COc1cc(N2C(=O)CC(=O)NC2=O)cc(OC)c1OC`?
KCNQ1 inh: inactive; KCNK3 inh: inactive; KCNQ1 act: inactive; hERG rescue: -4; KCNK9 inh: inactive

What do the screens show for `CCN(CC)c1ccc(N=Cc2c(O)n(-c3ccccc3)c(=O)[nH]c2=O)cc1`?
KCNQ1 inh: inactive; KCNK3 inh: inactive; KCNQ1 act: inactive; hERG rescue: -11; KCNK9 inh: inactive

What do the screens show for `O=[N+]([O-])c1ccccc1-c1cc(-c2ccccc2)cc(-c2ccccc2)[n+]1Cc1ccccc1Cl`?
KCNQ1 inh: 8*; KCNQ1 act: inactive; hERG rescue: -30; KCNK9 inh: -8*

Results for Cc1ccc2c(c1)C1CN(C)CCC1N2C(=O)Nc1cccc(Cl)c1 (centres undefined) ?
KCNQ1 inh: 7*; KCNK3 inh: inactive; KCNQ1 act: inactive; hERG rescue: -13; KCNK9 inh: inactive; KCNQ1 block val: 0; CHO KCNQ1 ctr: 0.49; KCNQ2 spec: inactive; KCNQ1-KCNE1 inh: inactive

Results for Clc1ccc(C[n+]2c(-c3ccccc3)cc(-c3ccccc3)cc2-c2ccccc2)cc1 ?
KCNQ1 inh: 13*; KCNK3 inh: inactive; KCNQ1 act: inactive; hERG rescue: -36; KCNK9 inh: -8.3*

How did CCC(C)C1NC(=O)C(NC(=O)C(CC(C)C)N(C)C(=O)C2CCCN2C(=O)C(C)O)C(C)OC(=O)C(Cc2ccc(OC)cc2)N(C)C(=O)C2CCCN2C(=O)C(CC(C)C)NC(=O)[C@H](C)C(=O)[C@H](C(C)C)OC(=O)CC1O (some centres undefined) do in these assays?
KCNK3 inh: inactive

Results for CC(C)C[C@H]1C(=O)N2CCCC2[C@]2(O)O[C@](NC(=O)[C@@H]3C=C4c5cccc6[nH]cc(c56)CC4N(C)C3)(C(C)C)C(=O)N12 (some centres undefined) ?
KCNQ1 inh: 8*; KCNK3 inh: inactive; KCNQ1 act: inactive; hERG rescue: -10; KCNK9 inh: inactive

Results for C=C1C(C)C2C(Cc3ccccc3)NC(=O)C23OC(=O)/C=C/C(O)CCCC(C)C/C=C/C3C1O (centres undefined) ?
KCNK3 inh: inactive

Results for Cc1cccc(CN2CCCN(Cc3ccc(Cl)cc3)S2(=O)=O)c1 ?
KCNQ1 inh: inactive; KCNK3 inh: inactive; KCNQ1 act: inactive; hERG rescue: -5; KCNK9 inh: inactive

How did COc1cccc(CC(=O)N2CCN(Cc3cccc(Cl)c3)CC2)c1 do in these assays?
KCNQ1 inh: inactive; KCNK3 inh: inactive; KCNQ1 act: 8*; hERG rescue: -5; KCNK9 inh: inactive

What do the screens show for `CCCCn1c(=O)c(C(=O)NCc2ccccc2OC)c(O)c2ccccc21`?
KCNQ1 inh: 7*; KCNK3 inh: inactive; KCNQ1 act: inactive; hERG rescue: -10; KCNK9 inh: inactive; KCNQ1 block val: 56*; CHO KCNQ1 ctr: 0.47; KCNQ2 spec: 76%*; KCNQ1-KCNE1 inh: 48%*

Results for COc1cc(CN=C(C)c2c(O)n(C3CCCCC3)c(=O)[nH]c2=O)cc(OC)c1 ?
KCNQ1 inh: 6*; KCNK3 inh: inactive; KCNQ1 act: inactive; hERG rescue: -8; KCNK9 inh: inactive; KCNQ1 block val: 0; CHO KCNQ1 ctr: 0.5; KCNQ2 spec: 80%*; KCNQ1-KCNE1 inh: inactive

What do the screens show for `Cc1ccc(/C=C2\C(=O)NC(=S)N(c3ccc(F)cc3)C2=O)s1`?
KCNQ1 inh: inactive; KCNK3 inh: inactive; KCNQ1 act: inactive; hERG rescue: 11*; KCNK9 inh: inactive

What do the screens show for `Cc1ccc(NC(=O)c2cc(-c3ccccc3)n(CCCN3CCOCC3)c2C)cc1`?
KCNQ1 inh: 6*; KCNK3 inh: inactive; KCNQ1 act: inactive; hERG rescue: -8; KCNK9 inh: inactive; KCNQ1 block val: 81*; CHO KCNQ1 ctr: 0.45; KCNQ2 spec: 62%*; KCNQ1-KCNE1 inh: 125%*

What do the screens show for `Cc1[nH]nc2ccc(-c3cncc(OC[C@@H](N)Cc4c[nH]c5ccccc45)c3)cc12`?
KCNK3 inh: inactive

What do the screens show for `COc1ccc(Cn2c(O)c(/C=N/NC(=O)c3ccccc3)c(=O)[nH]c2=O)cc1`?
KCNQ1 inh: 7*; KCNK3 inh: inactive; KCNQ1 act: inactive; hERG rescue: -16; KCNK9 inh: inactive

What do the screens show for `Cn1cccc1CNCCc1ccccc1`?
KCNQ1 inh: inactive; KCNQ1 act: inactive; hERG rescue: 6.4*; KCNK9 inh: inactive
